{"data": "Published values of several laboratories", "target": "Cytoplasmic tyrosine-protein kinase BMX (BMX, Homo sapiens, UniProt P51813)", "Residues used in one study (P51813 1-675)": "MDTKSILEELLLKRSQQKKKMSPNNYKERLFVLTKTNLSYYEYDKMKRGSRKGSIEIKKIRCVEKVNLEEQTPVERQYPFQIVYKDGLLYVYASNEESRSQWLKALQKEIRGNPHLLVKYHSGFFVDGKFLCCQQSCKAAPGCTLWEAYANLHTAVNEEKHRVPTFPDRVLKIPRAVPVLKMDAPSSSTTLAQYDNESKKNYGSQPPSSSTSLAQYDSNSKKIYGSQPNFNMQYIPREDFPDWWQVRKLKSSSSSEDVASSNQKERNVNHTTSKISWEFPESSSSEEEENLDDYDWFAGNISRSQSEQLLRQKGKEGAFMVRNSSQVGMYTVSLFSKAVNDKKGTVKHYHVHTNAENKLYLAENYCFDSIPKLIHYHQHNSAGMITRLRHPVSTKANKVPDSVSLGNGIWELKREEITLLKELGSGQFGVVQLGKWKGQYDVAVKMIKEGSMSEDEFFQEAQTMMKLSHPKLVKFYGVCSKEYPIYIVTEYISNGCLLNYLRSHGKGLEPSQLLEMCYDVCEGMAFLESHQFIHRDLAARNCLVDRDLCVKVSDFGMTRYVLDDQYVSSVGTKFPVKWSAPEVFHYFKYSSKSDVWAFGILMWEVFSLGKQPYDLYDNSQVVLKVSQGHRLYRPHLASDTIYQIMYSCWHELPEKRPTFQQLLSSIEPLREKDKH", "note": "Protocols differ between the studies behind these lines."}
{"SMILES": "C[C@H]1CCN(c2nccc(-c3cnn4ncccc34)n2)C1", "assay": "binding", "conditions": "1 µM", "remaining binding": "84%"}
{"SMILES": "C[C@@H](c1ccc(-n2cnc3c(N)ncnc32)cc1)N1CCc2nn(C)c(Cc3ccccc3)c2C1=O", "assay": "binding, competition with immobilised ligand", "conditions": "0.1 µM", "remaining binding": "52%"}
{"SMILES": "CCC(=N\\O)/C(C)=C/c1ccc(F)cc1", "assay": "cell-free assay, competition with immobilised ligand", "conditions": "1 µM", "remaining binding": "83%"}
{"SMILES": "CN(CCCC(F)(F)F)c1nccc(-c2cnn3ncccc23)n1", "assay": "binding", "conditions": "1 µM", "remaining binding": "83%"}
{"SMILES": "C[C@@H](c1cccc(C#N)c1)n1cc(Cl)cc(C(N)=O)c1=N", "assay": "cell-free assay, competition with immobilised ligand", "conditions": "1 µM", "remaining binding": "95%"}
{"SMILES": "O=C(c1ccc(Nc2nccc(-c3cc4ccccc4s3)n2)cc1)N1CCC(N2CCCC2)CC1", "assay": "binding, competition with immobilised ligand", "conditions": "1 µM", "remaining binding": "91%"}
{"SMILES": "C=CC(=O)N1CCC(C(=O)NCC(=O)N2CCN(c3nc(-c4cnc(N)nc4C(F)F)nc(N4CCOCC4)n3)CC2)CC1", "assay": "binding, competition with immobilised ligand", "conditions": "1 µM", "remaining binding": "99%"}
{"SMILES": "c1cncc(-c2cccc(Nc3nccc(NC4CCCCC4)n3)c2)c1", "assay": "binding, competition with immobilised ligand", "conditions": "10 µM", "remaining binding": "82%"}
{"SMILES": "CNC(=O)[C@@H]1CC[C@@H](n2c(-c3ccc4cnccc4c3)nc3ccc(C(=O)NCc4cccc(C(N)=O)c4)cc32)C1", "assay": "binding, competition with immobilised ligand", "conditions": "1 µM", "remaining binding": "100%"}
{"SMILES": "COc1ccnn2ncc(-c3ccnc(N(C)C)n3)c12", "assay": "binding", "conditions": "1 µM", "remaining binding": "100%"}
{"SMILES": "COc1ccc2cc(OCC3(C(=O)O)CN(C(=O)c4ccc(F)cc4)C3)ccc2c1", "assay": "cell-free assay, competition with immobilised ligand", "conditions": "1 µM", "remaining binding": "87%"}
{"SMILES": "O=C(NCCCN1CCOCC1)c1ccc(Nc2ncc(Cl)c(-c3ccc(Cl)s3)n2)cc1", "assay": "binding, competition with immobilised ligand", "conditions": "1 µM", "remaining binding": "89%"}
{"SMILES": "CCCOc1ccc([C@H]2[C@H](C(=O)O)[C@@H](c3ccc4c(c3)OCO4)CN2CC(=O)Nc2c(CC)cccc2CC)cc1", "assay": "cell-free assay, competition with immobilised ligand", "conditions": "1 µM", "remaining binding": "100%"}
{"SMILES": "F[C@@H]1CCN(c2nccc(-c3cnn4ncccc34)n2)C1", "assay": "binding", "conditions": "1 µM", "remaining binding": "83%"}
{"SMILES": "O=C(N1CCS(=O)(=O)CC1)N1C[C@H](c2ccc(OC(F)(F)F)cc2)C[C@H](c2nc(C3CC3)no2)C1", "assay": "cell-free assay, competition with immobilised ligand", "conditions": "1 µM", "remaining binding": "100%"}
{"SMILES": "CN(C)c1nccc(-c2cnn3ncccc23)n1", "assay": "binding", "conditions": "1 µM", "remaining binding": "87%"}
{"SMILES": "O=C(c1ccc(Nc2ncc(Cl)c(-c3ccc(Cl)s3)n2)cc1)N1CCC(N2CCCC2)CC1", "assay": "binding, competition with immobilised ligand", "conditions": "1 µM", "remaining binding": "79%"}
{"SMILES": "FC(F)(F)Oc1cccc(-c2cnc3ccc(-c4ccncc4)nn23)c1", "assay": "cell-free assay, competition with immobilised ligand", "conditions": "5 µM", "remaining binding": "86%"}
{"SMILES": "O=C(NCC1CCOCC1)c1n[nH]cc1NC(=O)c1c(F)cccc1F", "assay": "binding, competition with immobilised ligand", "conditions": "1 µM", "remaining binding": "100%"}
{"SMILES": "CN(c1nccc(-c2cnn3ncccc23)n1)C1CC1", "assay": "binding", "conditions": "1 µM", "remaining binding": "82%"}
{"SMILES": "O=C(O)[C@H]1[C@H](Cn2nnc3ccccc3c2=O)CC[C@@H]1C(=O)c1ccc(OCCC2CCOCC2)cc1", "assay": "cell-free assay, competition with immobilised ligand", "conditions": "1 µM", "remaining binding": "92%"}
